14 compounds from ChEMBL document CHEMBL1155646, “Kinmoonosides A-C, three new cytotoxic saponins from the fruits of Acacia concinna, a medicinal plant collected in myanmar” (2000) can be followed below.

The assay concerns HT-1080. Kind of assay: Cytotoxicity against human HT1080 cells by 3-(4,5-dimethylthiazol-2-yl)-[…] bromide assay. It is filed as functional. Particulars: read-out: ED50 (the source's name). The procedure, abridged: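 Human HT-1080 fibrosarcoma cells were tested in a standard tetrazolium (MTT) viability assay following an earlier published protocol. Potency was reported as ED50, given in µg/mL and also converted to µM.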

Regarding `O=c1[nH]cc(F)c(=O)[nH]1` [FLUOROURACIL], the EC50 is 8000 nM. Turning to `CC(=O)N[C@H]1[C@H](O[C@H]2CC[C@]3(C)[C@H]4CC=C5[C@@H]6CC(C)(C)[C@@H](O)C[C@]6(C(=O)O)[C@H](O)C[C@@]5(C)[C@]4(C)CC[C@H]3C2(C)C)O[C@H](CO[C@@H]2OC[C@H](O)[C@H](O)[C@H]2O[C@@H]2OC[C@@H](O)[C@H](O)[C@H]2O)[C@@H](O)[C@@H]1O` [PROSAPOGENIN 2], the EC50 was over 100 µg/mL. As for `C=CC1(C)CCC(C(CO)C(=O)O)O1` (centres undefined), the EC50 is over 100 µg/mL. Regarding `C=CC(C)(CC/C=C(\CO)C(=O)O)O[C@@H]1O[C@H](C)[C@@H](O)[C@H](O)[C@H]1O` (some centres undefined), the EC50 is over 100 µg/mL. On to `C=CC(C)(O)CC/C=C(\CO)C(=O)O[C@H]1C[C@]2(C(=O)O[C@@H]3O[C@H](CO)[C@@H](O)[C@H](O)[C@H]3O[C@@H]3O[C@@H](C)[C@H](O[C@H]4O[C@@H](CO)[C@H](O)[C@H]4O)[C@@H](O[C@@H]4O[C@H](CO)[C@@H](O)[C@H](O)[C@H]4O)[C@H]3O)[C@H](O)C[C@]3(C)C(=CC[C@@H]4[C@@]5(C)CC[C@H](O[C@@H]6O[C@H](CO[C@@H]7OC[C@H](O)[C@H](O)[C@H]7O)[C@@H](O)[C@H](O)[C@H]6O[C@@H]6O[C@H](CO)[C@@H](O)[C@H](O)[C@H]6O)C(C)(C)[C@@H]5CC[C@]43C)[C@@H]2CC1(C)C` (some centres undefined), for which the EC50 was determined as 2830 nM. With `C=CC(C)(O)CC/C=C(\CO)C(=O)O[C@H]1[C@H](O)[C@@H](O)C(O)O[C@@H]1C` (some centres undefined), the EC50 was over 100 µg/mL. `C=CC(C)(O)CC/C=C(\CO)C(=O)O[C@H]1[C@H](O)[C@@H](O)[C@H](O[C@@](C)(C=C)CC/C=C(\CO)C(=O)O[C@H]2C[C@]3(C(=O)O[C@@H]4O[C@H](CO)[C@@H](O)[C@H](O)[C@H]4O[C@@H]4O[C@@H](C)[C@H](O[C@H]5O[C@@H](CO)[C@H](O)[C@H]5O)[C@@H](O[C@@H]5O[C@H](CO)[C@@H](O)[C@H](O)[C@H]5O)[C@H]4O)[C@H](O)C[C@]4(C)C(=CC[C@@H]5[C@@]6(C)CC[C@H](O[C@@H]7O[C@H](CO[C@@H]8OC[C@H](O)[C@H](O)[C@H]8O)[C@@H](O)[C@H](O)[C@H]7O[C@@H]7O[C@H](CO)[C@@H](O)[C@H](O)[C@H]7O)C(C)(C)[C@@H]6CC[C@]54C)[C@@H]3CC2(C)C)O[C@@H]1C` (some centres undefined) [KINMOONOSIDES A]: the EC50 worked out at 700 nM.

For `C=CC(C)(O)CC/C=C(\CO)C(=O)O[C@H]1[C@H](O)[C@@H](O)[C@H](O[C@](C)(C=C)CC/C=C(\CO)C(=O)O[C@H]2C[C@]3(C(=O)O[C@@H]4O[C@H](CO)[C@@H](O)[C@H](O)[C@H]4O[C@@H]4O[C@@H](C)[C@H](O[C@H]5O[C@@H](CO)[C@H](O)[C@H]5O)[C@@H](O[C@@H]5O[C@H](CO)[C@@H](O)[C@H](O)[C@H]5O)[C@H]4O)[C@H](O)C[C@]4(C)C(=CC[C@@H]5[C@@]6(C)CC[C@H](O[C@@H]7O[C@H](CO[C@@H]8OC[C@H](O)[C@H](O)[C@H]8O)[C@@H](O)[C@H](O)[C@H]7O[C@@H]7O[C@H](CO)[C@@H](O)[C@H](O)[C@H]7O)C(C)(C)[C@@H]6CC[C@]54C)[C@@H]3CC2(C)C)O[C@@H]1C` (some centres undefined) [KINMOONOSIDE B], the EC50 worked out at 910 nM.

For the compound `C=CC(C)(O)CC/C=C(\C)C(=O)O` (centres undefined) [MENTHIAFOLIC ACID], the EC50 is over 100 µg/mL. For `CC(=O)N[C@H]1[C@H](O[C@H]2CC[C@]3(C)[C@H]4CC=C5[C@@H]6CC(C)(C)[C@@H](O)C[C@]6(C(=O)O)[C@H](O)C[C@@]5(C)[C@]4(C)CC[C@H]3C2(C)C)O[C@H](CO[C@@H]2OC[C@H](O)[C@H](O)[C@H]2O)[C@@H](O)[C@@H]1O` the value was over 100 µg/mL; for `CC1(C)C[C@H]2C3=CC[C@@H]4[C@@]5(C)CC[C@H](O[C@@H]6O[C@H](CO[C@@H]7OC[C@H](O)[C@H](O)[C@H]7O)[C@@H](O)[C@H](O)[C@H]6O[C@@H]6O[C@H](CO)[C@@H](O)[C@H](O)[C@H]6O)C(C)(C)[C@@H]5CC[C@@]4(C)[C@]3(C)C[C@@H](O)[C@@]2(C(=O)O)C[C@@H]1O`, over 100 µg/mL; for `C[C@H]1O[C@@H](OC[C@H]2O[C@@H](O[C@H]3CC[C@]4(C)[C@H]5CC=C6[C@@H]7CC(C)(C)[C@@H](O)C[C@]7(C(=O)O)[C@H](O)C[C@@]6(C)[C@]5(C)CC[C@H]4C3(C)C)[C@H](O[C@@H]3O[C@H](CO)[C@@H](O)[C@H](O)[C@H]3O)[C@@H](O)[C@@H]2O)[C@H](O[C@@H]2OC[C@@H](O)[C@H](O)[C@H]2O)[C@@H](O)[C@H]1O`, over 100 µg/mL.

Regarding `CC1(C)C[C@H]2C3=CC[C@@H]4[C@@]5(C)CC[C@H](O[C@@H]6O[C@H](CO[C@@H]7OC[C@H](O)[C@H](O)[C@H]7O[C@@H]7OC[C@@H](O)[C@H](O)[C@H]7O)[C@@H](O)[C@H](O)[C@H]6O[C@@H]6O[C@H](CO)[C@@H](O)[C@H](O)[C@H]6O)C(C)(C)[C@@H]5CC[C@@]4(C)[C@]3(C)C[C@@H](O)[C@@]23C[C@@H]1OC3=O`, the EC50 is over 100 µg/mL. For the compound `C=CC(C)(CC/C=C(\C)C(=O)O)O[C@@H]1O[C@H](C)[C@@H](O)[C@H](O)[C@H]1O` (mixture of isomers), the EC50 is over 100 µg/mL.
